Calls of active or inactive are those of the source. No cut-off for these calls is given here.
Columns and labels:
Rattus norvegicus [1] = experiment: Adjuvant arthritic rat activity with respect to spirogermanium at a dose of 15 mg/kg; type: functional
How it was run: (§1)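 Lewis rats given adjuvant on day 0. Drug homogenized in aqueous 0.5% gum tragacanth, given orally at 10 mL/kg daily on days 0–10. Volume of the noninjected (secondary) hind paw measured on day 16 by mercury displacement. Activity is relative to non-drug controls and scaled to spirogermanium at 30 mg/kg, which is set at 1.00. Significance by Student's t test.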

Rattus norvegicus [2] = experiment: Adjuvant arthritic rat activity determined with respect to spirogermanium at a dose of 30 mg/kg; type: functional; how it was run: as §1
Rattus norvegicus [3] = experiment: Total starting number of animals upon administration at a dose of 60 mg/kg; 0/6; type: functional
Rattus norvegicus [4] = experiment: Total starting number of animals upon administration at a dose of 15 mg/kg; 8/8; type: functional
Rattus norvegicus [5] = experiment: Total starting number of animals upon administration at a dose of 30 mg/kg; 8/8; type: functional
Rattus norvegicus [6] = experiment: Total starting number of animals upon administration at a dose of 30 mg/kg; 0/8; type: functional
Rattus norvegicus [7] = experiment: Total starting number of animals upon administration at a dose of 15 mg/kg; 2/8; type: functional
Rattus norvegicus [8] = experiment: Total starting number of animals upon administration at a dose of 7.5 mg/kg; 8/8; type: functional
Rattus norvegicus [9] = experiment: Adjuvant arthritic rat activity with respect to spirogermanium at a dose of 7.5 mg/kg; type: functional; how it was run: as §1
Rattus norvegicus [10] = experiment: Total starting number of animals upon administration at a dose of 30 mg/kg; 0/7; type: functional
Rattus norvegicus [11] = experiment: Total starting number of animals upon administration at a dose of 15 mg/kg; 1/8; type: functional
Rattus norvegicus [12] = experiment: Adjuvant arthritic rat activity with respect to spirogermanium at a dose of 30 mg/kg; type: functional; how it was run: as §1
Rattus norvegicus [13] = experiment: Total starting number of animals upon administration at a dose of 60 mg/kg; 8/8; type: functional
Rattus norvegicus [14] = experiment: (§2) Adjuvant arthritic rat activity with respect to spirogermanium at a dose of 60 mg/kg; type: functional; how it was run: as §1
Rattus norvegicus [15] = experiment: Total starting number of animals upon administration at a dose of 60 mg/kg; 5/8; type: functional
Rattus norvegicus [16] = experiment: Total starting number of animals upon administration at a dose of 30 mg/kg; 6/6; type: functional
Rattus norvegicus [17] = experiment: as §2; type: functional; remark: listed apart in the source
Rattus norvegicus [18] = experiment: Adjuvant arthritic rat activity with respect to spirogermanium at a dose of 10 mg/kg; type: functional
Rattus norvegicus [19] = experiment: Total starting number of animals upon administration at a dose of 90 mg/kg; 0/7; type: functional
Rattus norvegicus [20] = experiment: Total starting number of animals upon administration at a dose of 30 mg/kg; 7/7; type: functional
Rattus norvegicus [21] = experiment: Total starting number of animals upon administration at a dose of 10 mg/kg; 7/7; type: functional
Rattus norvegicus [22] = experiment: Total starting number of animals upon administration at a dose of 30 mg/kg; 3/8; type: functional
Rattus norvegicus [23] = experiment: Total starting number of animals upon administration at a dose of 30 mg/kg; 5/6; type: functional
Rattus norvegicus [24] = experiment: Total starting number of animals upon administration at a dose of 30 mg/kg; 7/8; type: functional
Rattus norvegicus [25] = experiment: Total starting number of animals upon administration at a dose of 15 mg/kg; 0/7; type: functional, organism-based; design: dose 15 mg/kg
Rattus norvegicus [26] = experiment: Total starting number of animals upon administration at a dose of 60 mg/kg; 0/7; type: functional, organism-based; design: dose 60 mg/kg
Rattus norvegicus [27] = experiment: Adjuvant arthritic rat activity with respect to spirogermanium at a dose of 30 mg/kg, active; type: functional, organism-based; design: dose 30 mg/kg
Rattus norvegicus [28] = experiment: Adjuvant arthritic rat activity with respect to spirogermanium at a dose of 15 mg/kg, inactive; type: functional, organism-based; design: dose 15 mg/kg
Rattus norvegicus [29] = experiment: Total starting number of animals upon administration at a dose of 25 mg/kg; 7/7; type: functional
Rattus norvegicus [30] = experiment: Adjuvant arthritic rat activity with respect to spirogermanium at a dose of 25 mg/kg; type: functional

CCCC1(CCC)CCC2(CCN(CCCN(C)C)C2)CC1
Activity (Rattus norvegicus [1]): 0.18 | Activity (Rattus norvegicus [2]): 1.35 | Survival (Rattus norvegicus [3]): 0 | Survival (Rattus norvegicus [4]): 8 | Survival (Rattus norvegicus [5]): 8

CCCCC1(CCCC)CCC2(CCN(CCCN(C)C)C2)CC1
Survival (Rattus norvegicus [6]): 0 | Survival (Rattus norvegicus [7]): 2 | Survival (Rattus norvegicus [8]): 8 | Activity (Rattus norvegicus [9]): 0.41

CCCC1(CCC)CCC2(CCN(CCCN3CCOCC3)C2)CC1.Cl
Survival (Rattus norvegicus [10]): 0 | Activity (Rattus norvegicus [1]): 0 | Activity (Rattus norvegicus [2]): 0 | Survival (Rattus norvegicus [11]): 1

CCCC1(CCC)CCC2(CCN(CCCCCCCN(C)C)C2)CC1
Activity (Rattus norvegicus [12]): 1.57 | Survival (Rattus norvegicus [5]): 8

CN(C)CCCN1CCC2(CC3CCC2C3)C1.Cl (stereo not given)
Survival (Rattus norvegicus [13]): 8 | Activity (Rattus norvegicus [2]): 0 | Activity (Rattus norvegicus [14]): 0.1 | Survival (Rattus norvegicus [5]): 8

CCCC1(CCC)CCC2(CCN(CCCCCN(C)C)C2)CC1
Activity (Rattus norvegicus [2]): 0.82 | Survival (Rattus norvegicus [5]): 8

CN(C)CCCN1CCC2(CCC3(CCCCCC3)CC2)C1
Activity (Rattus norvegicus [2]): 0.22 | Activity (Rattus norvegicus [14]): 1.7 | Survival (Rattus norvegicus [15]): 5 | Survival (Rattus norvegicus [5]): 8

CN(C)CCCN1CCC2(CCCCC2)C1
Activity (Rattus norvegicus [2]): 0.27 | Survival (Rattus norvegicus [5]): 8

CN(C)CCCN1CCC2(CCC(C(C)(C)C)CC2)C1 (stereo not given)
Activity (Rattus norvegicus [2]): 0.31 | Survival (Rattus norvegicus [5]): 8

CCCC1(CCC)CCC2(CCN(CCCN3CCCC3)C2)CC1
Activity (Rattus norvegicus [2]): 1.03 | Survival (Rattus norvegicus [5]): 8

CN(C)CCCN1CC2C3CCC(CC3)C2C1.Cl (stereo not given)
Activity (Rattus norvegicus [2]): 0.35 | Survival (Rattus norvegicus [5]): 8

CCCC1(CCC)CCC2(CCN(CCCCN(C)C)C2)CC1
Activity (Rattus norvegicus [2]): 0.46 | Survival (Rattus norvegicus [5]): 8

CCCC1(CCC)CCC2(CCN(CCCCCCN(C)C)C2)CC1
Activity (Rattus norvegicus [2]): 1.2 | Survival (Rattus norvegicus [5]): 8

CC[Si]1(CC)CCC2(CCN(CCCN(C)C)C2)CC1
Activity (Rattus norvegicus [1]): 0.27 | Activity (Rattus norvegicus [2]): 0.92 | Survival (Rattus norvegicus [4]): 8 | Survival (Rattus norvegicus [5]): 8

CCCCCC1(CCCCC)CCN(CCCN(C)C)C1.Cl
Activity (Rattus norvegicus [2]): 0.19 | Survival (Rattus norvegicus [5]): 8

CCCC1(CCC)CCC2(CCN(CCCNC)C2)CC1
Activity (Rattus norvegicus [2]): 1.55 | Survival (Rattus norvegicus [16]): 6

CCCN(CCC)CCCN1CCC2(CCC(CCC)(CCC)CC2)C1
Activity (Rattus norvegicus [2]): 0.43 | Survival (Rattus norvegicus [5]): 8

CCCCCCCCCCC1CCC2(CC1)CCN(CCCN(C)C)C2 (stereo not given)
Activity (Rattus norvegicus [12]): 0.78 | Survival (Rattus norvegicus [5]): 8

CCCC1(CCC)CCC2(CCN(CCCO)C2)CC1.Cl
Survival (Rattus norvegicus [13]): 8 | Activity (Rattus norvegicus [14]): 0.31

CC1CCC2(CC1)CCN(CCCN(C)C)CC2
Activity (Rattus norvegicus [2]): 0.25 | Survival (Rattus norvegicus [5]): 8

CN(C)CCCN1CCC2(CC[Si](C)(C)CC2)C1
Activity (Rattus norvegicus [17]): 0 | Survival (Rattus norvegicus [5]): 0

CCCC1(CCC)CCC2(CCN(CCN(C)C)C2)CC1
Activity (Rattus norvegicus [2]): 0 | Survival (Rattus norvegicus [5]): 8

CCCC1(CCC)CCC2(CCN(CCCN(CC)CC)C2)CC1 [ATIPRIMOD]
Activity (Rattus norvegicus [2]): 1.42 | Survival (Rattus norvegicus [5]): 8

CC1CCCC2(CCN(CCCN(C)C)C2)C1.Cl (stereo not given)
Activity (Rattus norvegicus [2]): 0 | Survival (Rattus norvegicus [5]): 8

CCC1(CC)CCC2(CCN(CCCN(C)C)CC2)CC1
Activity (Rattus norvegicus [18]): 0.03 | Activity (Rattus norvegicus [2]): 0.3 | Survival (Rattus norvegicus [19]): 0 | Survival (Rattus norvegicus [20]): 7 | Survival (Rattus norvegicus [21]): 7

CN(C)CCCN1CCC2(CCC(C)(C)CC2)C1
Activity (Rattus norvegicus [2]): 0.12 | Survival (Rattus norvegicus [5]): 8

CCCC1(CCC)CCC2(CCN(CCCN(C)C)CC2)CC1
Activity (Rattus norvegicus [2]): 1.02 | Survival (Rattus norvegicus [22]): 3

CCCC1(CCC)CCC2(CCN(CCCNC(C)=O)C2)CC1
Activity (Rattus norvegicus [2]): 0.24 | Survival (Rattus norvegicus [16]): 6

CCCC1(CCC)CCC2(CCN(CCCN3CCCCC3)C2)CC1
Activity (Rattus norvegicus [2]): 1.7 | Survival (Rattus norvegicus [5]): 8

CCCCN(CCCC)CCCN1CCC2(CCC(CCC)(CCC)CC2)C1
Activity (Rattus norvegicus [2]): 0.07 | Survival (Rattus norvegicus [5]): 8

CN(C)CCCN1CCC2(CCCCCC2)C1.Cl
Activity (Rattus norvegicus [2]): 0.2 | Survival (Rattus norvegicus [5]): 8

CN(C)CCCN1CCC2(CCC(C(C)(C)C)CC2)CC1
Activity (Rattus norvegicus [18]): 0.04 | Activity (Rattus norvegicus [2]): 0.33 | Survival (Rattus norvegicus [19]): 0 | Survival (Rattus norvegicus [20]): 7 | Survival (Rattus norvegicus [21]): 7

CCCCCC1(CCCCC)CCC2(CCN(CCCN(C)C)CC2)CC1
Activity (Rattus norvegicus [1]): 0.18 | Survival (Rattus norvegicus [6]): 0 | Survival (Rattus norvegicus [8]): 8 | Survival (Rattus norvegicus [4]): 8 | Activity (Rattus norvegicus [9]): 0.18

CN(C)CCCN1CCC2(CCC(c3ccccc3)CC2)C1 (stereo not given)
Activity (Rattus norvegicus [2]): 0.25 | Survival (Rattus norvegicus [5]): 8

CCCC1(CCC)CCC2(CCN(CCCN)C2)CC1
Survival (Rattus norvegicus [23]): 5 | Activity (Rattus norvegicus [2]): 0.91

CN(C)CCCN1CCC2(CCCCC2)CC1
Activity (Rattus norvegicus [2]): 0.2 | Survival (Rattus norvegicus [5]): 8

CC(C)CC1(CC(C)C)CCC2(CCN(CCCN(C)C)C2)CC1
Survival (Rattus norvegicus [24]): 7 | Activity (Rattus norvegicus [2]): 0.97

[3-(8,8-Diethyl-2-aza-8-germa-spiro[4.5]dec-2-yl)-propyl]-dimethyl-amine
Survival (Rattus norvegicus [10]): 0 | Survival (Rattus norvegicus [25]): 0 | Survival (Rattus norvegicus [26]): 0 | Activity (Rattus norvegicus [27]): Active | Activity (Rattus norvegicus [28]): inactive

CN(C)CCCN1CCC2(CCSCC2)C1
Survival (Rattus norvegicus [29]): 7 | Activity (Rattus norvegicus [30]): 0

CCC1(CC)CCC2(CCN(CCCN(C)C)C2)CC1
Activity (Rattus norvegicus [18]): 0.1 | Activity (Rattus norvegicus [2]): 0.57 | Survival (Rattus norvegicus [19]): 0 | Survival (Rattus norvegicus [20]): 7 | Survival (Rattus norvegicus [21]): 7

CCCC1(CCC)CCC2(CC1)CC[N+](C)(CCC[N+](C)(C)C)C2 (stereo not given)
Activity (Rattus norvegicus [2]): 0.05 | Survival (Rattus norvegicus [5]): 8

From ChEMBL document CHEMBL1125002, “Antiarthritic and suppressor cell inducing activity of azaspiranes: structure-function relationships of a novel class of immunomodulatory agents” (J Med Chem, 1990)
